Measured values from ChEMBL document CHEMBL2016502, “Synthesis and fungicidal activity of tubulin polymerisation promoters. Part 2: pyridazines” (2012).
Converted amounts (≈) assume the structure as drawn. The source made the active and inactive calls. The calls are words filed in the database; no cut-off is given here.

Key:
Zymoseptoria tritici = experiment: Antifungal activity against Mycosphaerella graminicola infected in wheat plant assessed as decrease in wheat leaf blotch relative to control; format: functional
Method in brief: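 Wheat plants (cv. Riband, two weeks old) were treated in a spray chamber with formulated compound diluted in water and spray-inoculated with spores 1 day later. They were incubated for 1 day at 22/21 °C (day/night) and 95% rh, then kept in a greenhouse at 22/21 °C and 70% rh. Efficacy was scored 16–19 days after application, against diseased untreated checks.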

Botrytis cinerea = experiment: Antifungal activity against Botrytis cinerea infected tomato plant assessed as leaf area with disease after 2 days relative to control; format: functional; details: 48 h
Method in brief: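 Tomato plants (cv. Roter Gnom, four weeks old) received a spray-chamber application of formulated compound in water. A spore suspension was sprayed on 2 days after treatment. Plants were incubated in a greenhouse at 20 °C and 95% rh. Diseased leaf area (%) was assessed 5–6 days after application, when untreated checks were adequately diseased.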

Alternaria solani = experiment: Antifungal activity against Alternaria solani infected in tomato plant assessed as leaf area with disease after 2 days relative to control; format: functional; details: 48 h
Method in brief: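 Four-week-old tomato plants (cv. Roter Gnom) were sprayed in a chamber with formulated compound diluted in water. Plants were spray-inoculated with a spore suspension 2 days later and held in a greenhouse at 22/18 °C (day/night) and 95% rh.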

Tubulin (Sus scrofa) = Tubulin (Sus scrofa) (UniProt P02554+P02550); experiment: Induction of porcine tubulin polymerization at 0.24 to 20 ppm by spectrophotometric analysis; format: protein assay
Method in brief: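 Compound was added at reaction start at 20, 2.2 and 0.24 ppm from a 0.2 mM DMSO solution. The reaction was started at 37 °C and followed by absorbance at 340 nm. Paclitaxel served as positive control and DMSO as negative control.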

Chain of Tubulin (Sus scrofa) (P02550 whole entry, looked up): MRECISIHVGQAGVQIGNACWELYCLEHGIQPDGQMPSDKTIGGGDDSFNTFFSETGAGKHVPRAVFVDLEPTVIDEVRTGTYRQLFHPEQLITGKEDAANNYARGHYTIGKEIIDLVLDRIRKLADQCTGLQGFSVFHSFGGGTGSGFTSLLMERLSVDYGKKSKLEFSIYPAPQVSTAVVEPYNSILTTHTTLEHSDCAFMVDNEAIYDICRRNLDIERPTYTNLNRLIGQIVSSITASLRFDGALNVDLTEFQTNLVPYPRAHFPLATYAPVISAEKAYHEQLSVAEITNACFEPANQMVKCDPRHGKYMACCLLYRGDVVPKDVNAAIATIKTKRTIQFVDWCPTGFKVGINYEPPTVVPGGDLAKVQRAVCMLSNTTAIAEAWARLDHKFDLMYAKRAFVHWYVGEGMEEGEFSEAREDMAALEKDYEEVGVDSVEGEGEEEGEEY
Chain of Tubulin (Sus scrofa) (P02554 whole entry, looked up): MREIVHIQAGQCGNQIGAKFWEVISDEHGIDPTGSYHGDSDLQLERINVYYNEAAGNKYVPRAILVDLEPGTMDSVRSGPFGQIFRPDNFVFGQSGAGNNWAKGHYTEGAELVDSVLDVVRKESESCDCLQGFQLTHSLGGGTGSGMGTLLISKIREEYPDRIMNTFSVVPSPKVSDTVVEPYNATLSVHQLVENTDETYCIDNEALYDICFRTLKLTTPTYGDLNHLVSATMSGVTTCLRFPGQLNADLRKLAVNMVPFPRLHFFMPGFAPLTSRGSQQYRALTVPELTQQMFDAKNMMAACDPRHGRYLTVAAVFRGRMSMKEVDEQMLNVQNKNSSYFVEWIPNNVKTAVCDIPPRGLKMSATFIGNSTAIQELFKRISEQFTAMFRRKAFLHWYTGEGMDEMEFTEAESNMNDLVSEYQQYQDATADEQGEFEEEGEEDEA

| Structure (SMILES) | EC80 (Zymoseptoria tritici) | EC80 (Botrytis cinerea) | EC80 (Alternaria solani) | Activity (Tubulin (Sus scrofa)) |
| --- | --- | --- | --- | --- |
| COc1cc(F)c(-c2c(Cl)nnc(C)c2-c2ccc(Cl)nc2)cc1F | 46 µg/mL (≈ 120 µM) | 23 µg/mL (≈ 60.2 µM) | 19 µg/mL (≈ 49.7 µM) | – |
| Cc1nnc(Cl)c(-c2c(F)cc(F)cc2F)c1-c1ccc(Cl)nc1 | 1 µg/mL (≈ 2.7 µM) | 1 µg/mL (≈ 2.7 µM) | 2 µg/mL (≈ 5.4 µM) | – |
| Cc1nnc(Cl)c(-c2ncc(Cl)cc2Cl)c1-c1ccc(Cl)nc1 | 9 µg/mL (≈ 23.3 µM) | 15 µg/mL (≈ 38.9 µM) | 33 µg/mL (≈ 85.5 µM) | – |
| COc1nnc(C)c(-c2ccc(Cl)cc2)c1-c1c(F)cc(F)cc1F | 53 µg/mL (≈ 145 µM) | 97 µg/mL (≈ 266 µM) | 57 µg/mL (≈ 156 µM) | – |
| CC(=O)O[C@H]1C(=O)[C@@]2(C)[C@H]([C@H](OC(=O)c3ccccc3)[C@]3(O)C[C@H](OC(=O)[C@H](O)[C@@H](NC(=O)c4ccccc4)c4ccccc4)C(C)=C1C3(C)C)[C@]1(OC(C)=O)CO[C@@H]1C[C@@H]2O | – | – | – | Active |
| Cc1nnc(Cl)c(-c2c(F)cc(F)cc2F)c1Cc1ccccc1 | 50 µg/mL (≈ 143 µM) | 77 µg/mL (≈ 221 µM) | 56 µg/mL (≈ 161 µM) | – |
| C#Cc1ccc(-c2c(C)nnc(Cl)c2-c2c(F)cc(F)cc2F)cc1 | 1 µg/mL (≈ 2.79 µM) | 3 µg/mL (≈ 8.36 µM) | 1 µg/mL (≈ 2.79 µM) | – |
| Cc1nnc(F)c(-c2c(F)cc(F)cc2F)c1-c1ccc(Cl)cc1 | 191 µg/mL (≈ 542 µM) | 8 µg/mL (≈ 22.7 µM) | 17 µg/mL (≈ 48.2 µM) | – |
| CN(C)c1nnc(Cl)c(-c2c(F)cc(F)cc2F)c1-c1ccc(Cl)cc1 | 6 µg/mL (≈ 15.1 µM) | 40 µg/mL (≈ 100 µM) | 16 µg/mL (≈ 40.2 µM) | – |
| Cc1nnc(O)c(-c2c(F)cc(F)cc2F)c1-c1ccc(Cl)cc1 | > 200 µg/mL | > 200 µg/mL | > 200 µg/mL | – |
| Cc1nnc(C)c(-c2c(F)cc(F)cc2F)c1-c1ccc(Cl)cc1 | 14 µg/mL (≈ 40.1 µM) | 4 µg/mL (≈ 11.5 µM) | 18 µg/mL (≈ 51.6 µM) | – |
| COc1cc(F)cc(F)c1-c1c(Cl)nnc(C)c1-c1ccc(Cl)nc1 | 95 µg/mL (≈ 249 µM) | > 200 µg/mL | 17 µg/mL (≈ 44.5 µM) | – |
| Cc1nnc(Cl)c(-c2c(F)cccc2F)c1-c1ccc(Cl)nc1 | 60 µg/mL (≈ 170 µM) | 78 µg/mL (≈ 221 µM) | 54 µg/mL (≈ 153 µM) | – |
| Cc1nnc(Cl)c(-c2c(F)cc(F)cc2F)c1-c1ccc(Cl)cc1 | 2 µg/mL (≈ 5.42 µM) | 6 µg/mL (≈ 16.3 µM) | 2 µg/mL (≈ 5.42 µM) | – |
| Cc1nnc(Cl)c(-c2c(F)cc(F)cc2F)c1-c1ccc(Cl)s1 | 41 µg/mL (≈ 109 µM) | 25 µg/mL (≈ 66.6 µM) | 49 µg/mL (≈ 131 µM) | Active |
| COc1nnc(Cl)c(-c2c(F)cc(F)cc2F)c1-c1ccc(Cl)cc1 | 14 µg/mL (≈ 36.3 µM) | 58 µg/mL (≈ 151 µM) | 92 µg/mL (≈ 239 µM) | – |
| Cc1nnc(Cl)c(-c2c(F)cc(F)cc2F)c1-c1ccc2ccccc2n1 | 5 µg/mL (≈ 13 µM) | 1 µg/mL (≈ 2.59 µM) | 4 µg/mL (≈ 10.4 µM) | – |
| Fc1cc(F)c(-c2c(Cl)nnc(Cl)c2-c2ccc(Cl)cc2)c(F)c1 | 96 µg/mL (≈ 246 µM) | 127 µg/mL (≈ 326 µM) | 134 µg/mL (≈ 344 µM) | – |
| CSc1nnc(Cl)c(-c2c(F)cc(F)cc2F)c1-c1ccc(Cl)cc1 | 90 µg/mL (≈ 224 µM) | 124 µg/mL (≈ 309 µM) | 42 µg/mL (≈ 105 µM) | – |
| COc1cc(F)c(-c2c(Cl)nnc(C)c2-c2ccc(Cl)nc2)c(F)c1 | 3 µg/mL (≈ 7.85 µM) | 1 µg/mL (≈ 2.62 µM) | 1 µg/mL (≈ 2.62 µM) | – |
